Experimental data of several laboratories.
EGFR del752-759: Epidermal growth factor receptor (EGFR, Homo sapiens, UniProt P00533, del752-759)
EGFR del747-752/P753S: Epidermal growth factor receptor (EGFR, Homo sapiens, UniProt P00533, del747-752/P753S)
EGFR L858R: Epidermal growth factor receptor (EGFR, Homo sapiens, UniProt P00533, L858R)
EGFR A750P/del747-749: Epidermal growth factor receptor (EGFR, Homo sapiens, UniProt P00533, A750P/del747-749)
EGFR: Epidermal growth factor receptor (EGFR, Homo sapiens, UniProt P00533)
EGFR G719S: Epidermal growth factor receptor (EGFR, Homo sapiens, UniProt P00533, G719S)
EGFR del747-750/T751S: Epidermal growth factor receptor (EGFR, Homo sapiens, UniProt P00533, del747-750/T751S)
EGFR del746-750: Epidermal growth factor receptor (EGFR, Homo sapiens, UniProt P00533, del746-750)
EGFR L861Q: Epidermal growth factor receptor (EGFR, Homo sapiens, UniProt P00533, L861Q)
EGFR L858R/T790M: Epidermal growth factor receptor (EGFR, Homo sapiens, UniProt P00533, L858R/T790M)

| SMILES | target | observed | technique | concentration | remaining binding [%] |
| --- | --- | --- | --- | --- | --- |
| CC(=O)N1CCC(c2ccc(C(=O)NC(=N)N)cc2C(F)(F)F)CC1 | EGFR del752-759 | cell-free assay | competition with immobilised ligand | 1 µM | 90 |
| Nc1ncc2c(n1)-c1c([nH]c3ccc(C#CC4CC4)cc13)CCCC2 | EGFR del747-752/P753S | binding | competition with immobilised ligand | 1 µM | 56 |
| N[C@H]1CCN(c2nccc(-c3cnn4ncccc34)n2)C1 | EGFR L858R | binding |  | 1 µM | 100 |
| CN1CCN(c2ccc(Nc3nccc(-c4ccccc4)n3)cc2C(F)(F)F)CC1 | EGFR L858R | binding |  | 10 µM | 84 |
| O=C(NCCCN1CCOCC1)c1ccc(Nc2ncc(Cl)c(-c3ccc(Cl)s3)n2)cc1 | Epidermal growth factor receptor (EGFR, Homo sapiens, UniProt P00533, G719C) | binding | competition with immobilised ligand | 1 µM | 100 |
| Cc1c(NC(=O)c2cc(C(N)=O)nc3cc(F)ccc23)c(C(F)(F)F)nn1Cc1ccc(C(C)(C)C)cc1 | EGFR A750P/del747-749 | cell-free assay | competition with immobilised ligand | 1 µM | 100 |
| O=C(c1ccc(Nc2ncc(Cl)c(-c3ccc(Cl)s3)n2)cc1)N1CCC(N2CCCC2)CC1 | EGFR del747-752/P753S | binding | competition with immobilised ligand | 1 µM | 82 |
| CCN(CC)Cc1cc(Nc2ccnc3cc(Cl)ccc23)ccc1O | EGFR | cell-free assay | competition with immobilised ligand | 10 µM | 91 |
| CCC(=N\O)/C(C)=C/c1ccc(F)cc1 | Epidermal growth factor receptor (EGFR, Homo sapiens, UniProt P00533, T790M) | cell-free assay | competition with immobilised ligand | 1 µM | 100 |
| Cc1cnc(Nc2ccc(C(=O)N3CCC(N4CCCC4)CC3)cc2)nc1-c1cc2ccccc2s1 | EGFR L858R | binding | competition with immobilised ligand | 1 µM | 72 |
| CNC(=O)[C@@H]1CC[C@@H](n2c(-c3ccc4cnccc4c3)nc3ccc(C(=O)NCc4cccc(C(N)=O)c4)cc32)C1 | EGFR A750P/del747-749 | binding | competition with immobilised ligand | 1 µM | 100 |
| COc1ccnn2ncc(-c3ccnc(N(C)C)n3)c12 | EGFR L858R | binding |  | 1 µM | 100 |
| CS(=O)(=O)NCC[C@H](NC(=O)c1cncc2c1cnn2-c1ccc(F)cc1)c1ccnc(S(C)(=O)=O)c1 | EGFR G719S | cell-free assay | competition with immobilised ligand | 1 µM | 75 |
| COc1cnc(Nc2cccc(S(N)(=O)=O)c2)nc1N1CCN(c2ccccc2)C(=O)C1 | EGFR del747-752/P753S | binding | competition with immobilised ligand | 1 µM | 75 |
| O=C(c1ccc(Nc2ncc(Cl)c(-c3cc4ccccc4s3)n2)cc1)N1CCC(N2CCCC2)CC1 | EGFR del747-750/T751S | binding | competition with immobilised ligand | 1 µM | 89 |
| CN(CCCC(F)(F)F)c1nccc(-c2cnn3ncccc23)n1 | EGFR del746-750 | binding |  | 1 µM | 80 |
| FC(F)(F)Oc1cccc(-c2cnc3ccc(-c4ccncc4)nn23)c1 | EGFR | cell-free assay | competition with immobilised ligand | 5 µM | 79 |
| CN(C)c1nccc(-c2cnn3ncccc23)n1 | EGFR L861Q | binding |  | 1 µM | 90 |

| SMILES | target | observed | technique | concentration | remaining binding [%] |
| --- | --- | --- | --- | --- | --- |
| O=C(NCC1CCOCC1)c1n[nH]cc1NC(=O)c1c(F)cccc1F | EGFR L861Q | binding | competition with immobilised ligand | 1 µM | 100 |
| F[C@@H]1CCN(c2nccc(-c3cnn4ncccc34)n2)C1 | EGFR L861Q | binding |  | 1 µM | 93 |
| O=C(Nc1c[nH]nc1C(=O)NC1CCNCC1)c1cc(F)cc(F)c1 | EGFR | binding | competition with immobilised ligand | 1 µM | 96 |
| COc1cnc(Nc2cccc(S(N)(=O)=O)c2)nc1N1CCN(c2ccccc2)CC1 | EGFR L858R/T790M | binding | competition with immobilised ligand | 1 µM | 87 |
| CCN1CCN(Cc2ccc(C(=O)Nc3ccc(C)c(Oc4ccc5c(c4)CC(=O)N5)c3)cc2C(F)(F)F)CC1 | EGFR | binding | competition with immobilised ligand | 1 µM | 100 |
| C[C@@H]1CN(c2cc(-c3n[nH]c4ccc(OC5(C)CC5)cc34)ncn2)C[C@H](C)O1 | EGFR L858R | cell-free assay | competition with immobilised ligand | 0.1 µM | 82 |
| O=C(c1ccc(Nc2nccc(-c3cc4ccccc4s3)n2)cc1)N1CCC(N2CCCC2)CC1 | EGFR L858R/T790M | binding | competition with immobilised ligand | 1 µM | 58 |
| c1cncc(-c2cccc(Nc3nccc(NC4CCCCC4)n3)c2)c1 | EGFR L858R | binding | competition with immobilised ligand | 10 µM | 58 |
| COc1ncc2cc3ccccc3nc2c1C#N | EGFR del752-759 | cell-free assay | competition with immobilised ligand | 5 µM | 96 |
| O=C(NCCCN1CCOCC1)c1ccc(Nc2nccc(-c3cc4ccccc4s3)n2)cc1 | EGFR A750P/del747-749 | binding | competition with immobilised ligand | 1 µM | 100 |
| N#Cc1ccccc1CSc1nnc2c(n1)[nH]c1ccccc12 | EGFR | binding | competition with immobilised ligand | 10 µM | 100 |
| C[C@@H](c1cccc(C#N)c1)n1cc(Cl)cc(C(N)=O)c1=N | EGFR del746-750 | cell-free assay | competition with immobilised ligand | 1 µM | 93 |
| Cc1cnn2ncc(-c3ccnc(N(C)C)n3)c2c1 | EGFR del746-750 | binding |  | 1 µM | 100 |
| O=C(NC1CCC1)c1ccc2nc(-c3cccc(NS(=O)(=O)NCCN4CCCCC4)c3)cn2c1 | EGFR del747-750/T751S | cell-free assay | competition with immobilised ligand | 10 µM | 100 |
| CN(c1ccnc(CNc2nc(Nc3ccc4c(c3)CC(=O)N4)ncc2C(F)(F)F)n1)S(C)(=O)=O | EGFR del747-750/T751S | cell-free assay | competition with immobilised ligand | 1 µM | 83 |
| CN1CCN(c2ccc(Nc3nccc(-c4cccc([N+](=O)[O-])c4)n3)cc2C(F)(F)F)CC1 | EGFR del752-759 | binding |  | 10 µM | 74 |
| COc1cccc(CNC(=O)c2nc3scc(COCc4ccc(C(=O)O)cc4)c3c(=O)[nH]2)c1 | EGFR L858R | cell-free assay | competition with immobilised ligand | 1 µM | 88.3 |
| C[C@H]1CCN(c2nccc(-c3cnn4ncccc34)n2)C1 | EGFR G719S | binding |  | 1 µM | 75 |
